pIC50, pKi: −log10 of the molar value. ≈ marks a conversion by molar mass, not a printed value. Calls of active or inactive are those of the source. The rule behind the calls is not given here.
Experiments:
[1] = molecular target: T1, Alkaline phosphatase, placental type (Homo sapiens, UniProt P05187); experiment: Inhibition of placental alkaline phosphatase (unknown origin) assessed as para nitrophenylphosphate conversion to p-nitrophenolate at pH 10.4 incubated for 10 mins prior to substrate addition measured after 5 seconds by spectrophotometric analysis
Procedure, shortened: (§1)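 Enzyme (TNAP, PLAP or IAP; final 6.93–11.4 µg/ml) in buffer with inhibitor at 0–400 µM, added from 10 mM DMSO stock. Preincubated 10 min at 37 °C without substrate, then mixed with an equal volume of 0.1 mM pNPP in the same buffer and stirred 5 s. p-Nitrophenolate read at 400 nm (ε 18.5 cm⁻¹ mM⁻¹ at pH 10.4), final DMSO 4% v/v. Activity relative to the no-inhibitor control. pH 7.8 runs used 0.1 M Tris–HCl with 5 mM MgCl2 and 5 mM ZnCl2 at 37 °C.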

[2] = Uncompetitive inhibition of porcine kidney TNAP assessed as para nitrophenylphosphate conversion to p-nitrophenolate at pH 7.8 by Michaelis-Menten plot analysis; parameters: species or system Sus scrofa
Procedure, shortened: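 Porcine kidney TNAP activity measured with pNPP at pH 7.8 in 0.1 M Tris–HCl containing 5 mM MgCl2 and 5 mM ZnCl2 at 37 °C. Inhibitor was preincubated with enzyme for 10 min before substrate, and p-nitrophenolate was read at 400 nm to derive Ki.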

[3] = Cytotoxicity against human Saos2 cells assessed as cell viability up to 10 uM by MTT assay; assay type: cell-based; details: saos-2
Procedure, shortened: (§2)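 MTT viability: cells seeded at 3 × 10^4 cells/cm2 and treated with ascorbic acid plus 7.5 mM β-glycerophosphate, with or without inhibitor (DMSO ≤0.1% v/v final). MTT at 0.5 mg/ml final for 4 h, then solubilization solution overnight at 37 °C. Absorbance at 550 and 690 nm as % of untreated control, mean ± SD. MG63: one pool in triplicate (n = 3). Saos-2: 3–4 pools in triplicate (n = 9–12).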

[4] = test system: SAOS-2; experiment: Reduction in beta-glycerophosphate-induced mineralization in human Saos2 cells at 10 uM after 7 days by Alizarin Red S staining-based assay relative to control; assay type: functional; parameters: scale not given: the % may be the effect or the level left
Procedure, shortened: (§3)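 Confluent cells were cultured 7 days in growth medium with ascorbic acid and 7.5 mM β-glycerophosphate, with or without inhibitor (DMSO ≤0.1% v/v). Saos-2 were grown in McCoy's 5A with 15% FBS. Mineral was stained with Alizarin Red S, destained with 3.6% w/v cetylpyridinium chloride in PBS pH 7.0 for 60 min at room temperature, and read at 562 nm. Results are % of control, mean ± SD; MG63 n = 3, Saos-2 n = 9–12.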

[5] = Inhibition of porcine kidney TNAP assessed as para nitrophenylphosphate conversion to p-nitrophenolate at pH 10.4 incubated for 10 mins prior to substrate addition measured after 5 seconds by spectrophotometric analysis; parameters: species or system Sus scrofa; procedure, shortened: as §1
[6] = molecular target: T2, Intestinal-type alkaline phosphatase (Homo sapiens, UniProt P09923); experiment: Inhibition of intestinal alkaline phosphatase (unknown origin) assessed as para nitrophenylphosphate conversion to p-nitrophenolate at pH 7.8 incubated for 10 mins prior to substrate addition measured after 5 seconds by spectrophotometric analysis; procedure, shortened: as §1
[7] = Solubility of the compound in water by UV spectrometric analysis; assay type: physicochemical
[8] = test system: SAOS-2; experiment: Reduction in ascorbic acid-induced mineralization in human Saos2 cells at 10 uM after 7 days by Alizarin Red S staining-based assay relative to control; assay type: functional; parameters: scale not given: the % may be the effect or the level left; procedure, shortened: as §3
[9] = Inhibition of porcine kidney TNAP assessed as para nitrophenylphosphate conversion to p-nitrophenolate at pH 7.8 incubated for 10 mins prior to substrate addition measured after 5 seconds by spectrophotometric analysis; parameters: species or system Sus scrofa; procedure, shortened: as §1
[10] = molecular target: T2, Intestinal-type alkaline phosphatase; experiment: Inhibition of intestinal alkaline phosphatase (unknown origin) assessed as para nitrophenylphosphate conversion to p-nitrophenolate at pH 10.4 incubated for 10 mins prior to substrate addition measured after 5 seconds by spectrophotometric analysis; procedure, shortened: as §1
[11] = molecular target: T1, Alkaline phosphatase, placental type; experiment: Inhibition of placental alkaline phosphatase (unknown origin) assessed as para nitrophenylphosphate conversion to p-nitrophenolate at pH 7.8 incubated for 10 mins prior to substrate addition measured after 5 seconds by spectrophotometric analysis; procedure, shortened: as §1
[12] = test system: MG-63; experiment: Reduction in beta-glycerophosphate-induced mineralization in human MG63 cells at 10 uM after 7 days by Alizarin Red S staining-based assay; assay type: functional, cell-based; procedure, shortened: as §3
[13] = Cytotoxicity against human MG63 cells assessed as cell viability up to 10 uM by MTT assay; assay type: cell-based; details: mg-63; procedure, shortened: as §2
[14] = test system: MG-63; experiment: Reduction in ascorbic acid-induced mineralization in human MG63 cells at 10 uM after 7 days by Alizarin Red S staining-based assay; assay type: functional, cell-based; procedure, shortened: as §3
[15] = Solubility of the compound

T2 sequence (P09923 whole entry): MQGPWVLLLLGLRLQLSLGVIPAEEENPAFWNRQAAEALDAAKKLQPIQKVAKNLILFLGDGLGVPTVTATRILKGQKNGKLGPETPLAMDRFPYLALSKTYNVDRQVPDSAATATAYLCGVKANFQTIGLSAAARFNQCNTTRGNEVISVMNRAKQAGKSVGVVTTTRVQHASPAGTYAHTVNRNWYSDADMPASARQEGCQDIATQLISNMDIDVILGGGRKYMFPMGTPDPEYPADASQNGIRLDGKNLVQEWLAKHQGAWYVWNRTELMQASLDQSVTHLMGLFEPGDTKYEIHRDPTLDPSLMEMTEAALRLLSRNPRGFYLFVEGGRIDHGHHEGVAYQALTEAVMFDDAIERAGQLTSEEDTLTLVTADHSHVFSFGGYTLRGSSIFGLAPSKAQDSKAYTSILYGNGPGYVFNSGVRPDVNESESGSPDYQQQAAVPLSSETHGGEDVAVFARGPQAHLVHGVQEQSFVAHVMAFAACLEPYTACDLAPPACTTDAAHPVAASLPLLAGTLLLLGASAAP
T1 sequence (P05187 whole entry): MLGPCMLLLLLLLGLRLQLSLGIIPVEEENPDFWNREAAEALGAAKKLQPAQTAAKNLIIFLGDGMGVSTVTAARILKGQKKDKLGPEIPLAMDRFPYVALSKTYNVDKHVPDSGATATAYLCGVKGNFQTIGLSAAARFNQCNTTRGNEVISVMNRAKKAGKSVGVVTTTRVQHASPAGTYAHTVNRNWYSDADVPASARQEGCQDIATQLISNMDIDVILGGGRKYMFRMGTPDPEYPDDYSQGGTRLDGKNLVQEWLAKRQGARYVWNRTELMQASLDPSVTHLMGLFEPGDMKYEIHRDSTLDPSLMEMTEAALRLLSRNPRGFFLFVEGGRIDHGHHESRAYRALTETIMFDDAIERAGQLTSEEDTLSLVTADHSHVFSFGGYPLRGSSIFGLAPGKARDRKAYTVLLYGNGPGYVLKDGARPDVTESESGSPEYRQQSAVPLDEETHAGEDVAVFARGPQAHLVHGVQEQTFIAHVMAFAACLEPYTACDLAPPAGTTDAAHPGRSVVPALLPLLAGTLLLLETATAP

pIC50 [1]	pKi [2]	pIC50 [5]	pIC50 [6]	solubility [7] [µM]	pIC50 [9]	pIC50 [10]	pIC50 [11]	solubility [15] [mM]	SMILES	Activity [3]	Activity [4]	Activity [8]	Activity [12]	Activity [13]	Activity [14]
< 3.40	5.89	5.48	< 3.40	6900	5.68	< 3.40	< 3.40	–	Cl.O=[N+]([O-])c1ccc2sc(C3CN4C=CSC4=N3)cc2c1 (racemic)	Non-toxic	25%	25%	–	–	–
< 3.40	4.99	4.63	< 3.40	1770	4.74	< 3.40	< 3.40	–	Cl.Nc1ccc2sc(C3CN4C=CSC4=N3)cc2c1 (racemic)	Non-toxic	Active	Active	–	–	–
< 3.40	5.41	4.88	< 3.40	1300	5.36	< 3.40	< 3.40	–	C1=CN2CC(c3cc4ccccc4s3)N=C2S1.Cl (racemic)	Non-toxic	Active	Active	Active	Non-toxic	Active
< 3.40	5.30	4.79	< 3.40	450	5.26	< 3.40	< 3.40	–	Cl.c1ccc2sc(C3CN4CCSC4=N3)cc2c1 (racemic)	Non-toxic	Active	Active	Active	Non-toxic	Active
< 3.40	4.52	4.20	< 3.40	–	4.63	< 3.40	< 3.40	200 (≈ 40.9 mg/mL)	c1ccc([C@H]2CN3CCSC3=N2)cc1 [LEVAMISOLE]	Non-toxic	33%	33%	Active	Non-toxic	Active

— ChEMBL document CHEMBL3091295, “Inhibitors of tissue-nonspecific alkaline phosphatase: design, synthesis, kinetics, biomineralization and cellular tests” (Bioorg Med Chem, 2013)
